{"source": "ChEMBL document CHEMBL1240504", "about": "“Synthesis of substituted thieno[2,3-d]pyrimidine-2,4-dithiones and their S-glycoside analogues as potential antiviral and antibacterial agents” (Eur J Med Chem, 2010)", "key": {"[1]": {"system": "Human alphaherpesvirus 1", "experiment": "Antiviral activity against HSV1 infected in african green monkey Vero cells after 6 hrs by plaque reduction assay", "type": "functional", "set-up": "scale not given: the % may be the effect or the level left", "in_short": "(§1)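 Modified plaque reduction in 96-well trays with no thickening overlay. Compounds dissolved in DMSO and diluted into medium, then serially diluted and added in triplicate to confluent Vero monolayers. Titred HSV-1 added in medium with 10% calf serum. Incubated 6 h at 37 °C, 5% CO2. Cells fixed with 3.7% formaldehyde and examined visually. The end-point concentration was taken from the dilution series.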"}, "[2]": {"system": "Human alphaherpesvirus 1", "experiment": "Antiviral activity against HSV1 infected in african green monkey Vero cells assessed as minimum antiviral concentration after 6 hrs", "type": "functional", "in_short": "as §1"}, "[3]": {"system": "Vero", "experiment": "Cytotoxicity against african green monkey Vero cells assessed as loss of monolayer present around the plaques", "type": "cell-based", "conditions": "Chlorocebus sabaeus", "in_short": "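Vero monolayers in serial-dilution trays with HSV-1, run in triplicate, 6 h at 37 °C, 5% CO2. Cells fixed with 3.7% formaldehyde and examined visually. IC50 is the concentration giving about 50% loss of the monolayer around HSV-1 plaques.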"}, "[4]": {"system": "Human immunodeficiency virus 1", "experiment": "Antiviral activity against HIV1 infected in human CEM cells assessed as protection against virus-induced cytopathic effect after 6 days by XTT assay", "type": "functional, organism-based", "conditions": "Human immunodeficiency virus 1, CCRF-CEM, 144 h", "in_short": "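CEM T4 lymphocytes received serially diluted compounds (DMSO stock diluted 1:100 in medium, 1:200 final dilution), then HIV-1. Incubated 6 days at 37 °C, 5% CO2. Formazan read spectrophotometrically after XTT, with microscopic check for viable cells. EC50 is the concentration giving 50% protection against the HIV cytopathic effect. AZT-treated wells served as positive control.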"}, "[5]": {"system": "CCRF-CEM", "experiment": "Cytotoxicity against […] human CEM cells after 6 days by XTT assay", "type": "cell-based", "conditions": "144 h", "in_short": "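Uninfected CEM cultures given serial compound dilutions (DMSO, 1:200 final dilution). Incubated 6 days at 37 °C, 5% CO2, then read by XTT formazan. IC50 is the molar concentration causing 50% inhibition of cell growth.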"}, "[6]": {"experiment": "Therapeutic index, ratio of IC50 for human CEM cells to EC50 for HIV1", "type": "cell-based, CCRF-CEM", "conditions": "read-out: Ratio IC50/EC50", "in_short": "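CEM T4 lymphocytes, with or without HIV-1, were incubated with serially diluted compounds (DMSO solution diluted 1:100 in medium; 1:200 final dilution after cells and virus were added) at 37 °C in 5% CO2 for 6 days. Controls were untreated and AZT-treated. Read-out was XTT formazan, measured spectrophotometrically plus microscopy. EC50 is 50% protection from cytopathic effect; IC50 is 50% growth inhibition in uninfected cultures.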"}, "[7]": {"system": "Escherichia coli", "experiment": "Antibacterial activity against Escherichia coli MTCC 41 after 12 to 16 hrs by turbidity assay", "type": "functional", "in_short": "(§2)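 Broth dilution MIC in LB broth. Tubes inoculated, incubated 12–16 h and scored by eye for turbidity (growth) versus clear (no growth).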"}, "[8]": {"system": "Escherichia coli", "experiment": "Antibacterial activity against Escherichia coli MTCC 41 at 128 mg/ml after 16 hrs by disk diffusion test", "type": "functional", "set-up": "dose or concentration left out as unconfirmed", "conditions": "MTCC 41, 16 h, read-out: IZ"}, "[9]": {"system": "Escherichia coli", "experiment": "Antibacterial activity against Escherichia coli MTCC 41 at 64 mg/ml after 16 hrs by disk diffusion test", "type": "functional", "set-up": "dose or concentration left out as unconfirmed", "conditions": "MTCC 41, 16 h, read-out: IZ"}, "[10]": {"system": "Staphylococcus aureus", "experiment": "Antibacterial activity against Staphylococcus aureus MTCC 1144 after 12 to 16 hrs by turbidity assay", "type": "functional", "in_short": "as §2"}, "[11]": {"system": "Staphylococcus aureus", "experiment": "Antibacterial activity against Staphylococcus aureus MTCC 1144 at 128 mg/ml after 16 hrs by disk diffusion test", "type": "functional", "set-up": "dose or concentration left out as unconfirmed", "conditions": "MTCC 1144, 16 h, read-out: IZ"}, "[12]": {"system": "Staphylococcus aureus", "experiment": "Antibacterial activity against Staphylococcus aureus MTCC 1144 at 64 mg/ml after 16 hrs by disk diffusion test", "type": "functional", "conditions": "MTCC 1144, 16 h, read-out: IZ", "in_short": "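Disk diffusion (zone of inhibition). Bacterial isolate spread evenly over an agar plate. A filter disk carrying a known amount of compound was placed on the surface and the compound left to diffuse. The inhibition zone in the lawn was read after 16 h incubation.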"}, "[13]": {"system": "Pseudomonas putida", "experiment": "Antibacterial activity against ampicillin-resistant Pseudomonas putida MTCC 1072 after 12 to 16 hrs by turbidity assay", "type": "functional", "in_short": "as §2"}, "[14]": {"system": "Pseudomonas putida", "experiment": "Antibacterial activity against ampicillin-resistant Pseudomonas putida MTCC 1072 at 128 mg/ml after 16 hrs by disk diffusion test", "type": "functional", "set-up": "dose or concentration left out as unconfirmed", "conditions": "MTCC 1072, 16 h, read-out: IZ"}, "[15]": {"system": "Pseudomonas putida", "experiment": "Antibacterial activity against ampicillin-resistant Pseudomonas putida MTCC 1072 at 64 mg/ml after 16 hrs by disk diffusion test", "type": "functional", "set-up": "dose or concentration left out as unconfirmed", "conditions": "MTCC 1072, 16 h, read-out: IZ"}}, "data": [{"smiles": "OC[C@H]1O[C@@H](Sc2nc3sc4c(c3c(=S)[nH]2)CCCC4)[C@@H](O)[C@@H]1O", "values": [{"measurement": "Activity", "setting": "[1]", "result": 30, "unit": "%"}, {"measurement": "MAC", "setting": "[2]", "result": 0.29, "unit": "µM"}, {"measurement": "IC50", "setting": "[3]", "result": "> 1700", "unit": "nM"}, {"measurement": "EC50", "setting": "[4]", "result": "> 100", "unit": "µM"}, {"measurement": "IC50", "setting": "[5]", "result": "> 100", "unit": "µM"}, {"measurement": "selectivity ratio", "setting": "[6]", "result": "> 1"}, {"measurement": "MIC", "setting": "[7]", "result": 128, "unit": "µg/mL"}, {"measurement": "zone of inhibition", "setting": "[8]", "result": "> 3", "unit": "mm"}, {"measurement": "zone of inhibition", "setting": "[9]", "result": "> 2", "unit": "mm"}, {"measurement": "MIC", "setting": "[10]", "result": "> 128", "unit": "µg/mL"}, {"measurement": "zone of inhibition", "setting": "[11]", "result": "> 2", "unit": "mm"}, {"measurement": "zone of inhibition at 64000 µg/mL", "setting": "[12]", "result": "> 2", "unit": "mm"}, {"measurement": "MIC", "setting": "[13]", "result": 64, "unit": "µg/mL"}, {"measurement": "zone of inhibition", "setting": "[14]", "result": "> 3", "unit": "mm"}, {"measurement": "zone of inhibition", "setting": "[15]", "result": "> 3", "unit": "mm"}]}]}
